Assay results taken from ChEMBL document CHEMBL3352052, “Bioactive metabolites from Chaetomium aureum: structure elucidation and inhibition of the Hsp90 machine chaperoning activity” (Bioorg Med Chem, 2015).
The source made the active and inactive calls. No cut-off for these calls is given here.

What was measured:
[1] = tested on: Hs-578T; assay: Cytotoxicity against human Hs578T cells assessed as cell survival at 10 to 20 uM by MTS assay; assay type: functional, cell-based
[2] = species: Oryctolagus cuniculus; assay: Inhibition of Hsp90 chaperoning activity in rabbit reticulocyte lysate assessed as progesterone receptor hormone binding activity by liquid scintillation counting analysis
In short: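 Purified PR was bound to PR22 antibody-protein A-sepharose beads and mildly heat-denatured. Then 0.1 μM [3H]-progesterone was added for 3 h on ice, beads washed three times, and bound hormone counted by liquid scintillation.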

[3] = tested on: MCF7; assay: Cytotoxicity against human MCF7 cells assessed as cell survival at 10 to 20 uM by MTS assay; assay type: functional, cell-based
[4] = tested on: LNCaP; assay: Cytotoxicity against human LNCAP cells assessed as cell survival at 10 to 20 uM by MTS assay; assay type: functional, cell-based
[5] = tested on: MDA-MB-453; assay: Cytotoxicity against human MDA-MB-453 cells assessed as cell survival at 10 to 20 uM by MTS assay; assay type: functional, cell-based
[6] = tested on: Hs-578T; assay: Induction of Hsp40 degradation in human Hs578T cells at 10 to 20 uM by Western blot analysis; assay type: functional, cell-based
In short: (§1)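 Hs578T cells seeded in 6-well plates, treated the next day for 48 h, with medium and drug at the same concentration replaced every 24 h. Cells were harvested at 48 h and lysed, and 10 μg protein lysate was analysed by Western blot with specific antibodies, including rabbit anti-total GR.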

[7] = tested on: Hs-578T; assay: Induction of Hsp70 overexpression in human Hs578T cells at 10 to 20 uM by Western blot analysis; assay type: functional, cell-based; in short: as §1
[8] = tested on: HeLa; assay: Cytotoxicity against human HeLa cells assessed as cell survival at 10 to 20 uM by MTS assay; assay type: functional, cell-based
[9] = tested on: Hs-578T; assay: Induction of glucocorticoid receptor degradation in human Hs578T cells at 10 to 20 uM by Western blot analysis; assay type: functional, cell-based; in short: as §1
[10] = tested on: MDA-MB-231; assay: Cytotoxicity against human MDA-MB-231 cells assessed as cell survival at 10 to 20 uM by MTS assay; assay type: functional, cell-based
[11] = tested on: MDA-MB-231; assay: Cytotoxicity against human MDA-MB-231 cells assessed as cell survival at 10 to 20 uM after 48 hrs by MTS assay; assay type: functional, cell-based
[12] = tested on: LNCaP; assay: Cytotoxicity against human LNCAP cells assessed as cell survival at 10 to 20 uM after 48 hrs by MTS assay; assay type: functional, cell-based
[13] = tested on: Hs-578T; assay: Cytotoxicity against human Hs578T cells assessed as cell survival at 10 to 20 uM after 48 hrs by MTS assay; assay type: functional, cell-based

| Structure (SMILES) | Activity [1] | inhibition [2] | Activity [3] | Activity [4] | Activity [5] | Activity [6] | Activity [7] | Activity [8] | Activity [9] | Activity [10] | inhibition [11] | inhibition [12] | inhibition [13] |
| --- | --- | --- | --- | --- | --- | --- | --- | --- | --- | --- | --- | --- | --- |
| CC[C@H](C)/C=C(C)/C=C/C1=CC2=C(Cl)C(=O)[C@](C)(OC(C)=O)C(=O)C2=CO1 | inactive | Active | inactive | inactive | inactive | Active | Active | inactive | Active | inactive |  |  |  |
| CC[C@H](C)/C=C(C)/C=C/C1=CC2=C(Cl)C(=O)[C@](C)(O)C(=O)C2=CO1 |  | Active |  |  |  |  |  |  |  |  | Active | Active | Active |
| C=CCNC1=C2C[C@@H](C)C[C@H](OC)[C@H](O)[C@@H](C)/C=C(\C)[C@H](OC(N)=O)[C@@H](OC)/C=C\C=C(/C)C(=O)NC(=CC1=O)C2=O |  | Active |  |  |  |  |  |  |  |  |  |  |  |
